Assay outcomes from PubChem BioAssay.
Compounds with a hit are over-represented: about 2.3% of the library has one in this group of screens.
TRPC6 inh = mouse TRPC6 channel inhibitors, primary screen, cell-based, HEK293, membrane potential dye | Short transient receptor potential channel 6 (Mus musculus), Q61143 | ACh-evoked depolarization; hits give low values | B-score at 10 µM | 310,000 compounds, 1.1% hits;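 active means B-score under library mean minus 3 SD, initial fluorescence not abnormally high, positive integrated signal ratio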;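 further: B-score derived from integrated fluorescence ratio over the kinetic read; more negative B-score means stronger inhibition of depolarization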
Target sequence (Q61143 whole entry, looked up): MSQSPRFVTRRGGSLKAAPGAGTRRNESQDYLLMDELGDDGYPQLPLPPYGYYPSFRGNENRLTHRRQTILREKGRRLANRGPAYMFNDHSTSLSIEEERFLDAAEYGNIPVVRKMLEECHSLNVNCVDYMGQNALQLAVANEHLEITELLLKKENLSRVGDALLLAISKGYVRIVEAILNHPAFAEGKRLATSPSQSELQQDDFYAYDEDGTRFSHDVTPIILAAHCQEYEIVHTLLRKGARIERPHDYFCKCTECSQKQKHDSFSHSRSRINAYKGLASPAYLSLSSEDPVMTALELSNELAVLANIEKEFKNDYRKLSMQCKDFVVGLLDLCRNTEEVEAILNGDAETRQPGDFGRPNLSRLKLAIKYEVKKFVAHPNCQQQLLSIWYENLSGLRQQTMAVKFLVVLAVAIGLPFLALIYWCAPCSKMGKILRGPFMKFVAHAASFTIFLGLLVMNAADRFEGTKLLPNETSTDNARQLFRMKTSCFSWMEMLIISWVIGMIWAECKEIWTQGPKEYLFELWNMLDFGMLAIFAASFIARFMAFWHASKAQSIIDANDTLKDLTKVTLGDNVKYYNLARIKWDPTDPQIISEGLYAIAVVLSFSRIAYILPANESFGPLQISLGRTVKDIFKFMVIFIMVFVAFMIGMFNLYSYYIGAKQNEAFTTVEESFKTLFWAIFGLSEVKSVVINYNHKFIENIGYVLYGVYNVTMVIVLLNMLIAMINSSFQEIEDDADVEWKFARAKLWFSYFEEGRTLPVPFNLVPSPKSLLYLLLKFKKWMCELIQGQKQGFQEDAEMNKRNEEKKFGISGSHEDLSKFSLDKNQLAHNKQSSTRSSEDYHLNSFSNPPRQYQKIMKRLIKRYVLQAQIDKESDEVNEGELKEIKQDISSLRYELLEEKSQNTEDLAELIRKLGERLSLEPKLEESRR
TRPC4 agonist = activators of mouse TRPC4 channel, primary screen, Fluo4 calcium, HEK293 TRPC4beta/mu-opioid cells. 310,000 compounds, 0.49% hits. B-score at 10 µM. Short transient receptor potential channel 4 (Mus musculus), Q9QUQ5. Fluo4 calcium fluorescence; hits give high values. AID 2237, 2010;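 active means B-score above 5 SD of library B-scores, and initial fluorescence ratio not above library mean plus 5 SD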;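 further: positive B-score marks a calcium rise read as TRPC4 activation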
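Incubation: 45 min room-temperature Fluo4 loading, 110 s read / System: HEK293 cells stably co-expressing mouse TRPC4beta and mu-opioid receptor / Signal: Fluo4 fluorescence, kinetic / Control set: buffer (low) and maximal DAMGO (high) / Measure: integrated baseline-normalised fluorescence ratio, converted to per-well B score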
TRPC4 block = inhibitors of mouse TRPC4 channel, primary screen, Fluo4 calcium, HEK293 TRPC4beta/mu-opioid cells; B-score at 10 µM; 300,000 compounds, 0.39% hits; DAMGO-evoked Fluo4 calcium flux; hits give low values; Short transient receptor potential channel 4 (Mus musculus), Q9QUQ5;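 active means B-score over 3 SD under the library average, no early fluorescence shift, positive overall ratio signal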
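System: stable TRPC4beta/mu-opioid receptor HEK293 cells; Dosing: single-point compound dosing; Measured by: Fluo4 Ca2+ flux fluorescence; Read-out basis: per-well B score of integrated baseline-normalized Fluo4 ratio.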
TRPC4 potent = positive allosteric modulators of TRPC4, primary screen, cell-based, mouse TRPC4beta, HEK293 mu-opioid, Fluo-4 calcium; DAMGO EC20, Fluo-4 Ca2+ flux; hits give high values; 310,000 compounds, 0.42% hits; Short transient receptor potential channel 4 (Mus musculus), Q9QUQ5; B-score at 10 µM;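 active means B-score of calcium response area above 5 SD of library B-scores, with initial fluorescence ratio within 5 SD of library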;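 further: B-score of integrated fluorescence ratio over time as area under calcium response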
TRPC6 act = mouse TRPC6 channel activators, primary screen, cell-based, HEK293, membrane potential dye | B-score at 10 µM | HEK293-TRPC6 membrane potential dye fluorescence; hits give high values | Short transient receptor potential channel 6 (Mus musculus), Q61143 | 310,000 compounds, 0.13% hits;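 active means B-score of the integrated fluorescence ratio above library mean plus 3 SD, and starting fluorescence ratio within library mean plus 5 SD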;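 further: higher score means more depolarization so channel activation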
TRPC4 sel inh 2 = second check of whether TRPC6 inhibitors also affect mouse TRPC4. shares compounds with TRPC6 inh. HEK293 TRPC4/MOR, membrane potential dye fluorescence; channel activated by saturating DAMGO dose. inhibition, % at 10 µM. 920 compounds, 42% hits;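 active means compounds whose fluorescence signal differed from control wells by over 3 SD, either direction, in both duplicate plates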
TRPC4 spec = mouse TRPC4 modulation by TRPC6 hits, confirmation, selectivity assay for TRPC6 inhibitor project, cell-based, HEK293 TRPC4/mu-opioid, membrane potential dye; shares compounds with TRPC6 inh; membrane potential fluorescence; activity change, negative = inhibition, % at 10 µM; 920 compounds, 61% hits; AID 2777, 2010;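 active means rise or fall in signal beyond 3 SD of buffer-only wells in both replicate plates, either sign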;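 further: integrated kinetic ratio of fluorescence range over baseline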
HEK293 MPD ctr 2-1 = nonspecific membrane potential effects, parental HEK293, confirmation, counter-screen for TRPC6 inhibitor project, cell-based, second counter screen; parental HEK293 membrane potential dye fluorescence; maximal acetylcholine challenge after compound addition; signal change vs control, % at 10 µM; 920 compounds, 31% hits; shares compounds with TRPC6 inh; AID 2779, 2010;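 active means membrane potential signal moving either way by over 3 SD of the maximum-effect control, in both duplicate plates, meaning non-specific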
HEK293 MPD ctr-1 = membrane potential modulation in parental HEK293, confirmation, counter-screen for TRPC6 inhibitor project, cell-based | shares compounds with TRPC6 inh | parental HEK293 membrane potential dye fluorescence | membrane potential signal change, % at 10 µM | 920 compounds, 60% hits | AID 2780, 2010;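 active means membrane potential signal shifting up or down by more than 3 SD of buffer-only wells, on both duplicate plates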
HEK293 MPD ctr-2 = parental HEK293 membrane potential modulation, confirmation, counter-screen for TRPC6 modulator project, cell-based; shares compounds with TRPC6 inh; 2,400 compounds, 51% hits; membrane potential dye fluorescence; membrane potential signal change, % at 10 µM;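 active means membrane potential signal moves up or down beyond 5 SD from buffer-only wells, on both duplicate plates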
HEK293 MPD ctr 2-2 = second check of TRPC6 modulator effects in parental HEK293 cells; shares compounds with TRPC6 inh; membrane potential dye fluorescence; after compound, maximal acetylcholine stimulation; inhibition, % at 10 µM; 2,400 compounds, 14% hits; AID 488926;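 active means membrane potential signal drops by more than 5 SD from the mean control signal, in both duplicate plates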;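 further: plate controls were acetylcholine ECmax control wells for no effect and buffer only wells for full effect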
TRPC4/MOR mod = TRPC4 modulation by TRPC6 hit compounds, confirmation, selectivity assay for TRPC6 modulator project, cell-based, HEK293 TRPC4/mu-opioid, membrane potential dye, mouse; membrane potential fluorescence; AID 488927, 2010; percent change from control (negative = decrease, positive = increase), % at 10 µM; shares compounds with TRPC6 inh; 2,400 compounds, 69% hits;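 active means membrane potential signal moved up or down beyond 5 SD of buffer control wells, in both duplicate plates, actives on both sides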;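 further: plate controls were assay buffer wells for no effect and DAMGO maximal-effect wells for full effect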
TRPC4 ctr inh 2 = second selectivity test of TRPC6 modulators against mouse TRPC4. shares compounds with TRPC6 inh. HEK293 TRPC4/mu-opioid, membrane potential dye fluorescence; stimulated with maximal-effect DAMGO. inhibition, % at 10 µM. 2,400 compounds, 55% hits. AID 488928;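 active means drop in membrane potential signal beyond 5 SD of the control wells in both duplicate plates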;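 further: TRPC4 counter screen for TRPC6 hits run under conditions tuned for TRPC6 not TRPC4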
TRPC6 block conf = mouse TRPC6 channel inhibitors, confirmation, HEK293 cells, membrane potential dye, duplicate. inhibition, % at 10 µM. ACh-evoked depolarization. 3,300 compounds, 43% hits. AID 488960, 2010. shares compounds with TRPC6 inh;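 active means fluorescence ratio falls more than 5 SD below the full-stimulation control mean, in both duplicate runs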;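 further: integrated fluorescence ratio of peak minus minimum over baseline after agonist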
TRPC6 act confirm = mouse TRPC6 channel activators, confirmation, HEK293 cells, membrane potential dye, duplicate. HEK293-TRPC6 membrane potential dye fluorescence, FDSS. shares compounds with TRPC6 inh. 2,800 compounds, 11% hits. activation, % at 10 µM;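 active means ratio signal rise beyond 5 SD above unstimulated control wells' mean, seen in both duplicate runs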;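 further: plate controls were buffer EC0 wells for no effect and acetylcholine ECmax response for full effect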
An asterisk follows results filed as active.

Screening Cc1cccc2cc3c(nc12)-c1ccccc1C3=O returned TRPC6 inh inactive, TRPC4 agonist inactive, TRPC4 block inactive, TRPC4 potent inactive and TRPC6 act inactive.
For Fc1ccc(CSc2nnc(-c3cccs3)o2)cc1 the results were TRPC6 inh -7.43*, TRPC4 agonist inactive, TRPC4 block inactive, TRPC4 potent inactive, TRPC6 act inactive, TRPC4 sel inh 2 inactive, TRPC4 spec inactive, HEK293 MPD ctr 2-1 inactive, HEK293 MPD ctr-1 inactive, TRPC6 block conf inactive and TRPC6 act confirm inactive.
CCOC(=O)c1cnc2ccc(OC)cc2c1Nc1ccc2c(c1)OCCO2 was read as TRPC6 inh -7.5*, TRPC4 agonist inactive, TRPC4 block inactive, TRPC4 potent inactive, TRPC6 act inactive, TRPC4 sel inh 2 inactive, TRPC4 spec -14.1%*, HEK293 MPD ctr 2-1 inactive, HEK293 MPD ctr-1 -292.0%*, TRPC6 block conf inactive and TRPC6 act confirm inactive.
CCOC(=O)c1cnc2c(ccc3ccccc32)c1NCCN(C)C was read as TRPC6 inh -6.79*, TRPC4 agonist inactive, TRPC4 block inactive, TRPC4 potent inactive, TRPC6 act inactive, TRPC4 sel inh 2 74.5%*, TRPC4 spec -14.3%*, HEK293 MPD ctr 2-1 inactive, HEK293 MPD ctr-1 -232.5%*, TRPC6 block conf inactive and TRPC6 act confirm inactive.
For O=C1c2ccccc2C(=O)c2c1ccc(C(=O)N1CCCCC1)c2NCCO the results were TRPC6 inh inactive, TRPC4 agonist inactive, TRPC4 block inactive, TRPC4 potent inactive and TRPC6 act inactive.
For COc1ccc(C2=NO[C@@H]3[C@@H]4C[C@@H]([C@H]5C(=O)N(c6ccc7c(c6)OCO7)C(=O)[C@@H]45)[C@H]23)cc1OC the results were TRPC6 inh inactive, TRPC4 agonist inactive, TRPC4 block inactive, TRPC4 potent inactive and TRPC6 act inactive.
`Cc1ccc(Sc2c([N+](=O)[O-])c(C)nn2C)cc1` gave TRPC6 inh -8.32*, TRPC4 agonist inactive, TRPC4 block inactive, TRPC4 potent inactive, TRPC6 act inactive, TRPC4 sel inh 2 inactive, TRPC4 spec inactive, HEK293 MPD ctr 2-1 -4.0%*, HEK293 MPD ctr-1 inactive, TRPC6 block conf 84.7%* and TRPC6 act confirm inactive.
Screening C/C(CC(=O)NC(C)(C)C)=N\NC(N)=S returned TRPC6 inh inactive, TRPC4 agonist inactive, TRPC4 block inactive, TRPC4 potent inactive and TRPC6 act inactive.
Screening CCOCCCNC(=S)N1CCCN(c2nc3cc(C)c(C)cc3cc2C#N)CC1 returned TRPC6 inh inactive, TRPC4 agonist inactive, TRPC4 block inactive, TRPC4 potent inactive and TRPC6 act inactive.
Screening CN1CCN(C2=C(NS(=O)(=O)c3cccs3)C(=O)c3ccccc3C2=O)CC1 returned TRPC6 inh inactive, TRPC4 agonist inactive, TRPC4 block inactive, TRPC4 potent inactive and TRPC6 act inactive.
Screening COCCCNc1nc(-c2ccncc2)nc2ccccc12 returned TRPC6 inh inactive, TRPC4 agonist inactive, TRPC4 block inactive, TRPC4 potent inactive and TRPC6 act inactive.
CCn1cnc2cc(NCc3ccc(Cl)cc3)ccc21 was read as TRPC6 inh -5.59*, TRPC4 agonist inactive, TRPC4 block inactive, TRPC4 potent inactive, TRPC6 act inactive, HEK293 MPD ctr-2 inactive, HEK293 MPD ctr 2-2 inactive, TRPC4/MOR mod inactive, TRPC4 ctr inh 2 39.5%*, TRPC6 block conf 48.5%* and TRPC6 act confirm inactive.
Screening CC(C)Cc1nnc(NC(=O)c2cc([N+](=O)[O-])ccc2N2CCOCC2)s1 returned TRPC6 inh -5.22*, TRPC4 agonist inactive, TRPC4 block inactive, TRPC4 potent inactive, TRPC6 act inactive, HEK293 MPD ctr-2 inactive, HEK293 MPD ctr 2-2 inactive, TRPC4/MOR mod inactive, TRPC4 ctr inh 2 inactive, TRPC6 block conf inactive and TRPC6 act confirm inactive.
O=S1(=O)CCOCCCN1Cc1ccccc1 was read as TRPC6 inh inactive, TRPC4 agonist inactive, TRPC4 block inactive, TRPC4 potent inactive and TRPC6 act inactive.
